Results published in ChEMBL document CHEMBL1134507, “Potential new antitumor agents from an innovative combination of demethylcantharidin, a modified traditional Chinese medicine, with a platinum moiety” (J Med Chem, 2001).
Active and inactive are the calls of the source. The rule behind the calls is not given here.

Assays:
Mus musculus [1] = assay: Ratio of the relative tumor volume in the Tx group over the control group at day 60, at 2 mg/kg dose (ip) given on days 1, 5 and 9 (In vivo antitumor activity in nude mice); assay type: functional
Method in brief: (§1)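 SK-Hep-1 human liver tumor cells inoculated sc into male nude mice. Dosing began once tumors reached 5 mm × 5 mm, given ip on days 1, 5 and 9. Vehicle was normal saline for the reference platinum drug and 5% dextrose for the other Pt complexes. Controls received saline or 5% dextrose. Recorded: T/C (%), body-weight change at nadir, and deaths per group.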

Mus musculus [2] = assay: Ratio of the relative tumor volume in the Tx group over the control group at day 60, at 4 mg/kg dose (ip) given on days 1, 5 and 9 (In vivo antitumor activity in nude mice); assay type: functional; method in brief: as §1
Mus musculus [3] = assay: Ratio of the relative tumor volume in the Tx group over the control group at day 60, at 8 mg/kg dose (ip) given on days 1, 5 and 9 (In vivo antitumor activity in nude mice); assay type: functional; method in brief: as §1
Mus musculus [4] = assay: In vivo antitumor activity in SK-Hep-1 sc-Inoculated Xenograft in male nude mice dosed at 2 mg/kg (ip)on days 1,5 and 9; Not active; assay type: functional, organism-based; set-up: dose 2 mg/kg; method in brief: as §1
Mus musculus [5] = assay: In vivo antitumor activity in SK-Hep-1 sc-Inoculated Xenograft in male nude mice dosed at 4 mg/kg (ip)on days 1,5 and 9; Not active; assay type: functional, organism-based; set-up: dose 4 mg/kg; method in brief: as §1
Mus musculus [6] = assay: In vivo antitumor activity in SK-Hep-1 sc-Inoculated Xenograft in male nude mice dosed at 8 mg/kg (ip)on days 1,5 and 9; assay type: functional; method in brief: as §1
Mus musculus [7] = assay: In vivo antitumor activity in SK-Hep-1 sc-Inoculated Xenograft in male nude mice dosed at 10 mg/kg (ip)on days 1,5 and 9; Acutely toxic; assay type: functional, organism-based; set-up: dose 10 mg/kg; method in brief: as §1
L1210 [8] = assay: Cytotoxicity against […]resistant mouse leukemia, assessed by MTT assay after 72 h of compound exposure (resistance level); assay type: functional, cell-based
Method in brief: (§2)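 MTT cytotoxicity assay run on cisplatin-sensitive parental cells and cisplatin-resistant sublines. Drug exposure was 72 h for L1210 and 96 h for NCI:H460. IC50 determined for each cell line. Fold resistance = IC50 in resistant cells divided by IC50 in parental cells.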

L1210 [9] = assay: Cytotoxicity against […]sensitive mouse leukemia, assessed by MTT assay after 72 hr of compound exposure; assay type: functional, cell-based; method in brief: as §2
L1210 [10] = assay: Growth inhibitory activity against L1210 mouse leukemia cancer cell line; assay type: functional, cell-based
Method in brief: (§3)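 Tetrazolium (MTT) assay. Drug treatment began 24 h after cell seeding, exposure lasted 72 h, and the MTT test followed. Read-out was IC50.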

MDA-MB-231 = assay: Growth inhibitory activity against MDA-MB-231 human breast cancer cell line; assay type: functional, cell-based; method in brief: as §3
Mus musculus [11] = assay: Toxicity in male nude mice measured as N (no. of deaths), at 25 mg/kg (ip) given on days 1, 5 and 9; assay type: organism-based; set-up: dose 25 mg/kg; conditions: in vivo; method in brief: as §1
Mus musculus [12] = assay: Toxicity in male nude mice measured as N (no. of deaths), at 50 mg/kg (ip) given on days 1, 5 and 9; assay type: organism-based; set-up: dose 50 mg/kg; conditions: in vivo; method in brief: as §1
Mus musculus [13] = assay: Toxicity in male nude mice measured as N (no. of deaths), at 75 mg/kg (ip) given on days 1, 5 and 9; assay type: organism-based; set-up: dose 75 mg/kg; conditions: in vivo; method in brief: as §1
Mus musculus [14] = assay: Toxicity in male nude mice measured as N (no. of deaths), at 100 mg/kg (ip) given on days 1, 5 and 9; assay type: organism-based; set-up: dose 100 mg/kg; conditions: in vivo; method in brief: as §1
Mus musculus [15] = assay: Toxicity in male nude mice measured as N (no. of deaths), at 120 mg/kg (ip) given on days 1, 5 and 9; assay type: organism-based; set-up: dose 120 mg/kg; conditions: in vivo; method in brief: as §1
NCI-H460 [16] = assay: Growth inhibitory activity against NCI-H460 human lung cancer cell line; assay type: functional, cell-based; method in brief: as §3
NCI-H460 [17] = assay: Cytotoxicity against NCI-H460-resistant Human Nonsmall Cell Lung Cancer cell line assessed by MTT assay after 96 hr of compound exposure (resistance level); assay type: functional, cell-based; method in brief: as §2
NCI-H460 [18] = assay: Cytotoxicity against NCI-H460-sensitive Human Nonsmall Cell Lung Cancer cell line assessed by MTT assay after 96 hr of compound exposure; assay type: functional, cell-based; method in brief: as §2
NTERA-2-cl-D1 = assay: Growth inhibitory activity against […]-cl-D1 human testicular cancer cell line; assay type: functional, cell-based; method in brief: as §3
SK-HEP1 = assay: Growth inhibitory activity against SK-Hep1 human liver cancer cell line; assay type: functional, cell-based; method in brief: as §3
SK-OV-3 = assay: Growth inhibitory activity against SK-OV-3 human ovarian cancer cell line; assay type: functional, cell-based; method in brief: as §3
COLO 320DM = assay: Growth inhibitory activity against COLO-320-DM human colon cancer cell line; assay type: functional, cell-based; method in brief: as §3
Mus musculus [19] = assay: Ratio of the relative tumor volume in the Tx group over the control group at day 60, at 25 mg/kg dose (ip) given on days 1, 5 and 9 (In vivo antitumor activity in nude mice); assay type: functional, organism-based; set-up: dose 25 mg/kg
Mus musculus [20] = assay: Ratio of the relative tumor volume in the Tx group over the control group at day 60, at 75 mg/kg dose (ip) given on days 1, 5 and 9 (In vivo antitumor activity in nude mice); assay type: functional, organism-based; set-up: dose 75 mg/kg
Mus musculus [21] = assay: Ratio of the relative tumor volume in the Tx group over the control group at day 60, at 100 mg/kg dose (ip) given on days 1, 5 and 9 (In vivo antitumor activity in nude mice); assay type: functional, organism-based; set-up: dose 100 mg/kg
Mus musculus [22] = assay: Ratio of the relative tumor volume in the Tx group over the control group at day 60, at 120 mg/kg dose (ip) given on days 1, 5 and 9 (In vivo antitumor activity in nude mice); assay type: functional, organism-based; set-up: dose 120 mg/kg
Mus musculus [23] = assay: In vivo antitumor activity in SK-Hep-1 sc-Inoculated Xenograft in male nude mice dosed at 25 mg/kg (ip)on days 1,5 and 9; Not active; assay type: functional, organism-based; set-up: dose 25 mg/kg
Method in brief: (§4)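 Male nude mice bearing subcutaneous SK-Hep-1 human liver tumor xenografts. Dosing started once tumors reached 5 mm × 5 mm, given ip on days 1, 5 and 9. Cisplatin was given in normal saline and other Pt complexes in 5% dextrose; controls received either vehicle. T/C (%), weight change at nadir and deaths recorded.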

Mus musculus [24] = assay: In vivo antitumor activity in SK-Hep-1 sc-Inoculated Xenograft in male nude mice dosed at 50 mg/kg (ip)on days 1,5 and 9; Not active; assay type: functional, organism-based; set-up: dose 50 mg/kg; method in brief: as §4
Mus musculus [25] = assay: In vivo antitumor activity in SK-Hep-1 sc-Inoculated Xenograft in male nude mice dosed at 75 mg/kg (ip)on days 1,5 and 9; Not active; assay type: functional, organism-based; set-up: dose 75 mg/kg; method in brief: as §4
Mus musculus [26] = assay: In vivo antitumor activity in SK-Hep-1 sc-Inoculated Xenograft in male nude mice dosed at 100 mg/kg (ip)on days 1,5 and 9; assay type: functional, organism-based; set-up: dose 100 mg/kg; method in brief: as §4
Mus musculus [27] = assay: In vivo antitumor activity in SK-Hep-1 sc-Inoculated Xenograft in male nude mice dosed at 120 mg/kg (ip)on days 1,5 and 9; assay type: functional, organism-based; set-up: dose 120 mg/kg; method in brief: as §4
Mus musculus [28] = assay: Ratio of the relative tumor volume in the Tx group over the control group at day 60, at 50 mg/kg dose (ip) given on days 1, 5 and 9 (In vivo antitumor activity in nude mice); assay type: functional, organism-based; set-up: dose 50 mg/kg
L1210 [29] = assay: Cytotoxicity against Cisplatin-resistant L1210-resistant mouse leukemia, assessed by MTT assay after 72 hr of compound exposure (resistance level); assay type: functional, cell-based; method in brief: as §2
Mus musculus [30] = assay: Toxicity in male nude mice measured as N (no. of deaths), at 2 mg/kg (ip) given on days 1, 5 and 9; assay type: organism-based; set-up: dose 2 mg/kg; conditions: in vivo; method in brief: as §1
Mus musculus [31] = assay: Toxicity in male nude mice measured as N (no. of deaths), at 4 mg/kg (ip) given on days 1, 5 and 9; assay type: organism-based; set-up: dose 4 mg/kg; conditions: in vivo; method in brief: as §1
Mus musculus [32] = assay: Toxicity in male nude mice measured as N (no. of deaths), at 8 mg/kg (ip) given on days 1, 5 and 9; assay type: organism-based; set-up: dose 8 mg/kg; conditions: in vivo; method in brief: as §1
Mus musculus [33] = assay: Toxicity in male nude mice measured as N (no. of deaths), at 10 mg/kg (ip) given on days 1, 5 and 9; assay type: organism-based; set-up: dose 10 mg/kg; conditions: in vivo; method in brief: as §1
Mus musculus [34] = assay: Ratio of the relative tumor volume in the Tx group over the control group at day 60, at 10 mg/kg dose (ip) given on days 1, 5 and 9 (In vivo antitumor activity in nude mice); assay type: functional, organism-based; set-up: dose 10 mg/kg
Mus musculus [35] = assay: In vivo antitumor activity in SK-Hep-1 sc-Inoculated Xenograft in male nude mice dosed at 4 mg/kg (ip)on days 1,5 and 9; assay type: functional, organism-based; set-up: dose 4 mg/kg; method in brief: as §4
Mus musculus [36] = assay: In vivo antitumor activity in SK-Hep-1 sc-Inoculated Xenograft in male nude mice dosed at 10 mg/kg (ip)on days 1,5 and 9; assay type: functional, organism-based; set-up: dose 10 mg/kg; method in brief: as §4

| Compound | T/C (Mus musculus [1]) [%] | T/C (Mus musculus [2]) [%] | T/C (Mus musculus [3]) [%] | Weight change at nadir (Mus musculus [4]) | Weight change at nadir (Mus musculus [6]) [%] | IC50 (L1210 [9]) [µM] | IC50 (L1210 [10]) [µM] | IC50 (MDA-MB-231) [µM] | IC50 (NCI-H460 [16]) [µM] | IC50 (NCI-H460 [17]) [µM] | IC50 (NCI-H460 [18]) [µM] | IC50 (NTERA-2-cl-D1) [µM] | IC50 (SK-HEP1) [µM] | IC50 (SK-OV-3) [µM] | IC50 (COLO 320DM) [µM] | further results |
| --- | --- | --- | --- | --- | --- | --- | --- | --- | --- | --- | --- | --- | --- | --- | --- | --- |
| O=C1OC(=O)C2C3CCC(O3)C12 (stereo unspecified) [DEMETHYL-CANTHARIDIN] | 63.2 | 66.1 | 34.8 | inactive | -20 |  |  |  |  |  |  |  |  |  |  | Weight change at nadir (Mus musculus [5]): inactive; Weight change at nadir (Mus musculus [7]): Toxic |
| CARBOPLATIN [listing 1 of 2 here] |  |  |  |  |  | 17.8 | 10.1 | 1080 | 60.3 | 54.6 | 17.8 | 2.75 | 501 | 149 | 188 | IC50 (L1210 [8]): 138 µM; No. of deaths (Mus musculus [11]): 1; No. of deaths (Mus musculus [12]): 2; No. of deaths (Mus musculus [13]): 2; No. of deaths (Mus musculus [14]): 5; No. of deaths (Mus musculus [15]): 4 |
| CARBOPLATIN [listing 2 of 2 here] |  |  |  |  |  |  |  |  |  |  |  |  |  |  |  | T/C (Mus musculus [19]): 87.5%; T/C (Mus musculus [20]): 44.9%; T/C (Mus musculus [21]): 67.8%; T/C (Mus musculus [22]): 62.8%; Weight change at nadir (Mus musculus [23]): inactive; Weight change at nadir (Mus musculus [24]): inactive; Weight change at nadir (Mus musculus [25]): inactive; Weight change at nadir (Mus musculus [26]): -21%; Weight change at nadir (Mus musculus [27]): -40%; T/C (Mus musculus [28]): 109% |
| CISPLATIN [listing 1 of 2 here] |  |  |  |  |  | 1.01 | 0.51 | 65.7 | 11.3 | 4.96 | 0.59 | 0.19 | 54.1 | 15.2 | 11.9 | IC50 (L1210 [29]): 14.5 µM; No. of deaths (Mus musculus [30]): 1; No. of deaths (Mus musculus [31]): 4; No. of deaths (Mus musculus [32]): 4; No. of deaths (Mus musculus [33]): 4 |
| CISPLATIN [listing 2 of 2 here] | 87.5 | 81.1 | 47.1 | inactive | -35 |  |  |  |  |  |  |  |  |  |  | T/C (Mus musculus [34]): 39.6%; Weight change at nadir (Mus musculus [35]): -25%; Weight change at nadir (Mus musculus [36]): -40% |
